Activity calls are given as the source filed them. The calls are words filed in the database; no cut-off is given here.
Tests used:
Integrin alpha-4/beta-1 = Integrin alpha-4/beta-1 (Homo sapiens, UniProt P05556+P13612); assay: Inhibition of integrin alpha4beta1-mediated Jurkat cell adhesion to VCAM-1 by FACS analysis; type: cell-based
How it was run: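 α4β1-positive Jurkat cells were incubated with recombinant soluble VCAM-1, and binding of this ligand was measured by flow cytometry (FACS).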

[1] = Oral bioavailability in Sprague-Dawley rat at 10 mg/kg; type: ADME, organism-based; conditions: in vivo
[2] = Drug excretion in Sprague-Dawley rat bile at 10 mg/kg, po; type: ADME, organism-based; design: dose 10 mg/kg, route oral; conditions: read-out: Activity
Ovis aries [3] = assay: Antiasthamatic activity in po dosed sheep asthma model assessed as prevention of carbachol-induced early phase hyperresponsiveness; type: functional; conditions: read-out: MED
Ovis aries [4] = assay: Antiasthamatic activity in po dosed sheep asthma model assessed as prevention of carbachol-induced late phase hyperresponsiveness; type: functional; conditions: read-out: MED
Ovis aries [5] = assay: Antiasthamatic activity in sheep asthma model assessed as prevention of carbachol-induced hyperresponsiveness at 1 mg/kg, po; type: functional, organism-based; design: dose 1 mg/kg
Ovis aries [6] = assay: Antiasthamatic activity in sheep asthma model assessed as prevention of carbachol-induced hyperresponsiveness at 0.3 mg/kg, po; type: functional, organism-based; design: dose 0.3 mg/kg
[7] = Bioavailability in Sprague-Dawley rat at 10 mg/kg, iv and po; type: ADME, organism-based; conditions: in vivo
How it was run: (§1)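 Male rats in each arm; the compound was given at 10 mg/kg both intravenously and orally, with parameters taken from these two arms.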

[8] = Half life in Sprague-Dawley rat at 10 mg/kg, iv and po; type: ADME, organism-based; design: dose 10 mg/kg, route oral; conditions: in vivo; how it was run: as §1
Rattus norvegicus = assay: Volume of distribution in Sprague-Dawley rat at 10 mg/kg, iv and po; type: ADME, organism-based; design: dose 10 mg/kg, route oral; conditions: in vivo; how it was run: as §1
[9] = Bioavailability in Beagle dog at 3 mg/kg, iv and 10 mg/kg, po; type: ADME, organism-based, Canis lupus familiaris; conditions: in vivo
How it was run: (§2)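 Male dogs in each arm; the intravenous arm used 3 mg/kg and the oral arm 10 mg/kg.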

[10] = Clearance in Beagle dog at 3 mg/kg, iv and 10 mg/kg, po; type: ADME, organism-based, Canis lupus familiaris; conditions: in vivo; how it was run: as §2
[11] = Half life in Beagle dog at 3 mg/kg, iv and 10 mg/kg, po; type: ADME, organism-based, Canis lupus familiaris; conditions: in vivo; how it was run: as §2
[12] = Volume of distribution in Beagle dog at 3 mg/kg, iv and 10 mg/kg, po; type: ADME, organism-based, Canis lupus familiaris; conditions: in vivo; how it was run: as §2
[13] = Bioavailability in cynomolgus monkey at 3 mg/kg, iv and 10 mg/kg, po; type: ADME, organism-based, Macaca fascicularis; conditions: in vivo
How it was run: (§3)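 Male monkeys in each arm; the compound was given at 3 mg/kg intravenously and at 10 mg/kg orally.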

[14] = Clearance in cynomolgus monkey at 3 mg/kg, iv and 10 mg/kg, po; type: ADME, organism-based, Macaca fascicularis; conditions: in vivo; how it was run: as §3
[15] = Half life in cynomolgus monkey at 3 mg/kg, iv and 10 mg/kg, po; type: ADME, organism-based, Macaca fascicularis; conditions: in vivo; how it was run: as §3
[16] = Volume of distribution in cynomolgus monkey at 3 mg/kg, iv and 10 mg/kg, po; type: ADME, organism-based, Macaca fascicularis; conditions: in vivo; how it was run: as §3

Integrin alpha-4/beta-1, sequence (P05556 whole entry): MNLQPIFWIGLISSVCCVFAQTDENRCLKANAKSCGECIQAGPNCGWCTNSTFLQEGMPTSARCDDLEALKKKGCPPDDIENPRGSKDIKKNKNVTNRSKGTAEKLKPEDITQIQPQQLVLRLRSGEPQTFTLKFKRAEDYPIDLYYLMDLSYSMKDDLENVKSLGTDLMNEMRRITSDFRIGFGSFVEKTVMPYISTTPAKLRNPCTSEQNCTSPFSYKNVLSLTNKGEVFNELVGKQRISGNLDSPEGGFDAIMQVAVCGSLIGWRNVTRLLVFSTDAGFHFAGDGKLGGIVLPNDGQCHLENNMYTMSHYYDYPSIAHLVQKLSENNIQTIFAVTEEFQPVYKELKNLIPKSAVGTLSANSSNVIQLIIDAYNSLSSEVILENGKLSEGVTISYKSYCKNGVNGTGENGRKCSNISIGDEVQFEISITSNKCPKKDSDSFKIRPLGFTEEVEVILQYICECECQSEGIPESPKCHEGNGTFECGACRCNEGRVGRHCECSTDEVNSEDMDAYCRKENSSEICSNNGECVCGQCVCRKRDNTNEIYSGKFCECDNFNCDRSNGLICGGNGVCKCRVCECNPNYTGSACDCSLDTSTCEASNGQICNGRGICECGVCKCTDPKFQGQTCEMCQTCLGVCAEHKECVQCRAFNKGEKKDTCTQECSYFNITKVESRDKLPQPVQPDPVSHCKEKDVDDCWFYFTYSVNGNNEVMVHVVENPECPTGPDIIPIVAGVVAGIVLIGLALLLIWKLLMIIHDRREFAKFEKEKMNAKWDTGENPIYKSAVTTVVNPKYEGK
Integrin alpha-4/beta-1, sequence (P13612 whole entry): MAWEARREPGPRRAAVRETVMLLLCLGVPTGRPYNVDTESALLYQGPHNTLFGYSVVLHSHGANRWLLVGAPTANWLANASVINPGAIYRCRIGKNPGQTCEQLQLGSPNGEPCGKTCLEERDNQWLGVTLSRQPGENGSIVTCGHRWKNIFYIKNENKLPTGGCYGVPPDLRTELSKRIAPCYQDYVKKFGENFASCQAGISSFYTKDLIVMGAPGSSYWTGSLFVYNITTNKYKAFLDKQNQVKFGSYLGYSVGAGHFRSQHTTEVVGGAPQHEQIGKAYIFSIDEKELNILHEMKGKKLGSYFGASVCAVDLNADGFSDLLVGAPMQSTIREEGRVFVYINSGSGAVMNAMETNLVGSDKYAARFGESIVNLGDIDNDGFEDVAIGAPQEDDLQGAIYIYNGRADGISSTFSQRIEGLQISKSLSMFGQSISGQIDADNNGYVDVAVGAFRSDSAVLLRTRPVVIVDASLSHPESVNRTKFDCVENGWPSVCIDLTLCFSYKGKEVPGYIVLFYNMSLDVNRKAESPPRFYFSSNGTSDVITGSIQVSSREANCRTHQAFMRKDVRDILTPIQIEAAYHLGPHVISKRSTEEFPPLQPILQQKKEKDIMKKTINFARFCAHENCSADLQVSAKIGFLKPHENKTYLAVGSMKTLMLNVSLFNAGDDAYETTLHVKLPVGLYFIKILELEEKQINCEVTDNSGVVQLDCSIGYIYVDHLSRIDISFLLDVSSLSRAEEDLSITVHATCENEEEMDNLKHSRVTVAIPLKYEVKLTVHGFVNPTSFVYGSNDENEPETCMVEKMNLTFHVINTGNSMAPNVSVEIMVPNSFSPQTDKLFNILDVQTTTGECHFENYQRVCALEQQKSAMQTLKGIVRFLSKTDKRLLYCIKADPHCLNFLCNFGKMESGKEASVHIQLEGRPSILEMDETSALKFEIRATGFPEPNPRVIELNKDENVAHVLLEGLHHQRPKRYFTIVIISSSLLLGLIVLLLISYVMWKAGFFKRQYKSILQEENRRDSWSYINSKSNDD

Row | SMILES | IC50 (Integrin alpha-4/beta-1) [nM] | further results
1 | CN(C)C(=O)Oc1ccc(C[C@H](NC(=O)c2ccccc2)C(=O)O)cc1 | 130 | 
2 | COc1ccccc1-c1cncnc1N[C@@H](Cc1ccc(OC(=O)N(C)C)cc1)C(=O)O | 16 | 
3 | CN(C)C(=O)Oc1ccc(C[C@H](Nc2ncncc2-c2cccc(Cl)c2Cl)C(=O)O)cc1 | 77 | 
4 | Cc1cc(C)c(-c2cncnc2N[C@@H](Cc2ccc(OC(=O)N(C)C)cc2)C(=O)O)c(C)c1 | 100 | 
5 | CN(C)C(=O)Oc1ccc(C[C@H](Nc2ncncc2-c2cccc([N+](=O)[O-])c2)C(=O)O)cc1 | 180 | 
6 | Cc1noc(C)c1-c1cncnc1N[C@@H](Cc1ccc(OC(=O)N(C)C)cc1)C(=O)O | < 1 | 
7 | CN(C)C(=O)Oc1ccc(C[C@H](Nc2ncncc2-c2c(F)cccc2F)C(=O)O)cc1 | 27 | 
8 | CN(C)C(=O)Oc1ccc(C[C@H](Nc2ncncc2-c2ccccc2F)C(=O)O)cc1 | 18 | 
9 | Cc1ccccc1-c1cnc(N(C)C2CC2)nc1N[C@@H](Cc1ccc(OC(=O)N(C)C)cc1)C(=O)O | 20 | 
10 | CN(C)C(=O)Oc1ccc(C[C@H](Nc2ncncc2-c2ccc[nH]2)C(=O)O)cc1 | 75 | 
11 | CCCN(CC)c1ncc(-c2ccccc2C)c(N[C@@H](Cc2ccc(OC(=O)N(C)C)cc2)C(=O)O)n1 | 4.9 | 
12 | CCN(CC)c1ncc(-c2ccccc2C)c(N[C@@H](Cc2ccc(OC(=O)N(C)C)cc2)C(=O)O)n1 | 5.7 | 
13 | Cc1ccccc1-c1cnc(N(C)C2CCN(C)CC2)nc1N[C@@H](Cc1ccc(OC(=O)N(C)C)cc1)C(=O)O | 68 | 
14 | CN(C)C(=O)Oc1ccc(C[C@H](Nc2ncncc2-c2cccnc2)C(=O)O)cc1 | 130 | 
15 | Cc1ccccc1-c1cnc(N(C)C2CCCCC2)nc1N[C@@H](Cc1ccc(OC(=O)N(C)C)cc1)C(=O)O | 20 | bioavailability [1]: 26%; dose excreted [2]: < 3%; minimal effective dose (Ovis aries [3]): 10 mg/kg; minimal effective dose (Ovis aries [4]): 10 mg/kg
16 | CCN(C)c1ncc(-c2ccccc2C)c(N[C@@H](Cc2ccc(OC(=O)N(C)C)cc2)C(=O)O)n1 | 5.3 | 
17 | CN(C)C(=O)Oc1ccc(C[C@H](Nc2ncncc2-c2ccccc2)C(=O)O)cc1 | 300 | 
18 | CCN(CC)c1ncc(-c2c(C)noc2C)c(N[C@@H](Cc2ccc(OC(=O)N(C)C)cc2)C(=O)O)n1 |  | Activity (Ovis aries [5]): Active; Activity (Ovis aries [6]): inactive; bioavailability [7]: 19%; half-life [8]: 1.4 h; Vd (Rattus norvegicus): 0.346 L/kg; bioavailability [9]: 59%; clearance [10]: 6.73 mL/min/kg; half-life [11]: 0.9 h; Vd [12]: 0.524 L/kg; bioavailability [13]: 16%; clearance [14]: 13.5 mL/min/kg; half-life [15]: 1.1 h; Vd [16]: 1.29 L/kg
19 | Cc1ccccc1-c1cnc(N(C)C)nc1N[C@@H](Cc1ccc(OC(=O)N(C)C)cc1)C(=O)O | 29 | 
20 | Cc1ccccc1-c1cncnc1N[C@@H](Cc1ccc(OC(=O)N(C)C)cc1)C(=O)O | 25 | 
21 | Cc1ccccc1-c1cnc(N(C)c2ccc(Cl)cc2)nc1N[C@@H](Cc1ccc(OC(=O)N(C)C)cc1)C(=O)O | 107 | 
22 | Cc1ccccc1-c1cnc(N(C)CC(C)C)nc1N[C@@H](Cc1ccc(OC(=O)N(C)C)cc1)C(=O)O | 7 | 
23 | CN(C)C(=O)Oc1ccc(C[C@H](Nc2ncncc2-c2ccncc2)C(=O)O)cc1 | 85 | 
24 | CN(C)C(=O)Oc1ccc(C[C@H](Nc2ncncc2-c2cccs2)C(=O)O)cc1 | 16 | 
25 | CN(C)C(=O)Oc1ccc(C[C@H](Nc2ncnc3ccccc23)C(=O)O)cc1 | 190 | 
26 | Cc1ccsc1-c1cncnc1N[C@@H](Cc1ccc(OC(=O)N(C)C)cc1)C(=O)O | 5 | 
27 | CN(C)C(=O)Oc1ccc(C[C@H](Nc2ncncc2-c2ccccc2C(F)(F)F)C(=O)O)cc1 | 90 | 
28 | CN(C)C(=O)Oc1ccc(C[C@H](Nc2nc(N(C)C3CCCCC3)nc3ccccc23)C(=O)O)cc1 | 8 | 
29 | Cc1ccccc1-c1cnc(N2CCCCC2)nc1N[C@@H](Cc1ccc(OC(=O)N(C)C)cc1)C(=O)O | 32 | 
30 | Cc1ccccc1-c1cnc(N(C)C2CCC2)nc1N[C@@H](Cc1ccc(OC(=O)N(C)C)cc1)C(=O)O | 10 | 
